Assay outcomes deposited in PubChem by several laboratories.
Only some compounds are listed: those with a hit (about 2.6% of all), similar ones and a draw of the others.
MEKK2wt PB1 HTS: raises or lowers MEK5 binding to wildtype human MEKK2 PB1 domain. Q9Y2U5. bead flow cytometry, Alexa488-MEK5 binding to MEKK2 WT; actives lie on both sides. binding response (% of control), % at 10 µM. 1.1% of 290,000 active; in the data active means binding response below about 67% or above about 130%
MEKK3 PB1 HTS: modulators (inhibitors or enhancers) of MEK5 binding to human MEKK3 PB1 domain; Q99759; bead-based flow cytometry, Alexa488-MEK5 binding to MEKK3; actives lie on both sides; 0 = blocked by unlabeled MEK5, 100 = vehicle; binding response (% of control), % at 10 µM; 1.4% of 290,000 active; AID 1529;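 active means binding response more than 3 SD above or below the average of its plate-row segment, actives on both sides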;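 further: Alexa488 bead fluorescence after subtracting the streptavidin-only scavenger bead signal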
Target sequence (Q99759 whole entry, looked up, the tested form may be a part): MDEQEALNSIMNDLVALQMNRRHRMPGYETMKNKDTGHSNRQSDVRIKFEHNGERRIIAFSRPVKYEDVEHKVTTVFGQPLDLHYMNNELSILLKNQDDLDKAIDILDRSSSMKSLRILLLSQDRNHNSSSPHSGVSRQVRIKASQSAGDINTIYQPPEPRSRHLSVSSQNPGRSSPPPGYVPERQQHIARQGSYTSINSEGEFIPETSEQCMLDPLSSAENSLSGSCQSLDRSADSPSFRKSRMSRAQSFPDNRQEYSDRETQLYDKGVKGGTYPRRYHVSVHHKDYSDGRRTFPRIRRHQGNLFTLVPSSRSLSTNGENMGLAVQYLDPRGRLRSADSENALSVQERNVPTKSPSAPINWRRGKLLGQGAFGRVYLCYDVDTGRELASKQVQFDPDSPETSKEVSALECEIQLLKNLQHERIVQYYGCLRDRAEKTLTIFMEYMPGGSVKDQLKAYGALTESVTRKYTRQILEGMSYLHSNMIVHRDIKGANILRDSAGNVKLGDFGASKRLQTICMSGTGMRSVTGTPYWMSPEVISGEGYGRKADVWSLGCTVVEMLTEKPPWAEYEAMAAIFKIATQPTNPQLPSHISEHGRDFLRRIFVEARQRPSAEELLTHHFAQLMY
Lipid droplet: modulators of hepatic lipid droplet formation | inhibition, % at 6.5 µM | 0.4% of 240,000 active | AML12 mouse hepatocytes, oleate lipid droplets, BODIPY imaging;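 active means lipid droplet intensity inhibited by at least 50%, with more than 500 cells counted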
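Assay system: AML12 mouse liver cells | Compound dosing: One dose, 6.5 µM compound | Read-out basis: Droplet intensity reduction, % inhibition | Measured by: Fluorescence imaging, 20x objective, two fields per well | Schedule: Overnight treatment with compound plus oleate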
MEKK2 mut-MEK5: signal of MEK5 binding to mutant human MEKK2 PB1 domain; percent response, % at 10 µM; bead flow cytometry, Alexa488-MEK5 binding to MEKK2 mutant; 0.35% of 290,000 active; in the data active means percent response above about 24%, passing the limit was not always enough
MEKK2wt confirm: raises or lowers MEK5 binding to wildtype human MEKK2, retest | shares compounds with MEKK3 PB1 HTS | bead flow cytometry, Alexa488-MEK5 binding to MEKK2 WT; actives lie on both sides | binding response (% of control), % at 10 µM | 2.4% of 5,900 active; in the data active means binding response below about 16% or above about 210%; inactive means in between
MEKK2mut-MEK5: signal of MEK5 binding to mutant human MEKK2, retest. shares compounds with MEKK3 PB1 HTS. bead flow cytometry, Alexa488-MEK5 binding to MEKK2 mutant. percent response, % at 10 µM. 2% of 5,900 active. AID 1893; in the data active means percent response mostly above about 71%, no sharp cut-off; inactive means mostly below about 38%;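 further: higher means compound restores mutant binding toward wildtype level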
MEKK3-MEK5 inh: confirmation of inhibitors of MEK5 binding to human MEKK3. shares compounds with MEKK3 PB1 HTS. bead flow cytometry, Alexa488-MEK5 binding to MEKK3; active compounds read low. 1.8% of 5,900 active. binding response (% of control), % at 10 µM;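 active means binding response below 72% of control, or above a set upper limit, though filed actives all read lower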;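 further: 100% = DMSO only wells and 0% = binding blocked by excess unlabeled MEK5; lower values mean stronger disruption of MEK5 binding to MEKK3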
Active calls of the source: *; / = no result given; [ ] = another dose, or the depositor's remark.

SMILES	MEKK2wt PB1 HTS	MEKK3 PB1 HTS	Lipid droplet	MEKK2 mut-MEK5	MEKK2wt confirm	MEKK2mut-MEK5	MEKK3-MEK5 inh
CC1=C(C)CC(C(=O)NCc2cccc(Cl)c2)C(C(=O)O)C1 (configuration not stated)	97	96	-12	-8	/	/	/
CCCC[C@@H](CNC)NC[C@H](NCCCCC1CCCCC1)C(C)C	133	102	-3	30*	143	21	109
CSc1ccccc1OCc1cc(C(=O)N2CCC[C@H]2C(N)=O)no1	102	102	-2	6	/	/	/
CC(=O)c1ccc(-c2cc([C@H]3[C@H]4C=CC[C@@H](C)[C@@H]4C(=O)N3Cc3ccccc3)ccc2F)cc1	87	94	-2	2	/	/	/
COc1cc(/C=C2/SC(=Nc3ccc(O)cc3)NC2=O)cc(OC)c1O	99	99	11	-5	/	/	/
O=C(C[n+]1cc(Br)cc2ccccc21)c1ccccc1	66*[inhibitor]	93	-22	-8	48	-32	70*
Cc1cn(CCC(=O)Nc2ccc(N3CCOCC3)cc2)c2ccccc12	129	128*	-16	27	102	-6	100
O=C(NNS(=O)(=O)c1ccc(Br)cc1)NC1CCCCC1	87	83	6	-8	/	/	/
CCN(CC)CCn1c(NCc2ccco2)nc2ccccc21	101	85	/	-1	/	/	/
CCCOCCOC(=O)C1=C(C)NC(=O)NC1c1cc(Cl)c(O)c(OC)c1 (configuration not stated)	-2.0*[inhibitor]	1.0*[inhibitor]	/	-28	104	3	105
Cc1ccc(C[n+]2cccc(-c3ccccc3)c2)c(C)c1	99	97	-20	-1	/	/	/
C#CCOCCOCCOCCNc1nc(N2CCOCC2)nc(N2CCN(C(=O)[C@H]([C@@H](C)CC)n3cc([C@@H](N)CC(C)C)nn3)CC2)n1	119	110	-2	15	/	/	/
Cc1cccnc1NC(=O)C(C)N1C(=O)c2ccccc2C1=O (configuration not stated)	119	131*	28	24	99	1	100
O=C(CN1C(=O)NC2(CCCCC2)C1=O)NCc1cccs1	109	154*	-2	1	99	-1	96
Cc1cc(C)cc(-n2c(C)nc3cc(C(=O)O)ccc32)c1	103	103	-2	9	/	/	/
COc1cccc(CNCC(O)(c2ccc(Cl)cc2)c2ccc(Cl)cc2)c1	158*	111	/	7	118	5	98
O=C(O)CCC(=O)N1CCN(c2cccc(Cl)c2)CC1	90	94	13	0	/	/	/
COC(=O)C1=C(C(=O)OC)[C@@H]2N(Cc3ccccc3)c3ccccc3[C@@]23C[C@@H](C(=O)OC)N=C3N1	141*	124	-27	3	103	-3	99
COc1ccc(C2CC(=O)Oc3c(C(CCN4CCCCC4)c4ccc(N(C)C)cc4)c(OC)cc(OC)c32)cc1 (configuration not stated)	156*	95	5	17	141	28	105
COc1ccc(C(=O)NCCSc2ccccc2)cc1OC	96	97	-1	-3	/	/	/
Cc1ccccc1S(=O)(=O)Cc1ccc(C(=O)O)o1	82	80*[inhibitor]	-43	-13	107	14	108
Cn1cc(CN2CCCC(C(=O)c3nccn3C)C2)c(-c2cccc(Cl)c2)n1 (configuration not stated)	100	103	-21	2	/	/	/
CCCN(CCC)C(=O)c1cc2c(=O)[nH]c3ccc(C)cc3c2s1	102	103	2	-2	/	/	/
O=C(OCc1nc2ccccc2s1)c1ccc(Br)o1	134	144*	0	6	104	-1	101
CCOC(=O)c1c(C)n(C)c2cc(-c3ccc(C)cc3)c(O)cc12	105	131*	-2	0	103	1	103
SMILES	MEKK2wt PB1 HTS	MEKK3 PB1 HTS	Lipid droplet	MEKK2 mut-MEK5	MEKK2wt confirm	MEKK2mut-MEK5	MEKK3-MEK5 inh
Cc1sc(NC(=O)Cc2ccc3c(c2)OCO3)nc1-c1ccc2c(c1)CCN2C(=O)c1ccc(F)cc1	94	99	34	-2	/	/	/
CC(=O)c1c[nH]c(C(=O)NCc2ccccc2Cl)c1	99	102	/	0	/	/	/
COCCNC(=O)C(c1ccc(F)cc1)N(C(=O)CCC(=O)Nc1ccccn1)c1cccc(C)c1 (configuration not stated)	94	97	-1	-6	/	/	/
Cc1cc(C)c(OCCCCCNCCO)c(C)c1	22*[inhibitor]	12*[inhibitor]	-6	-17	107	2	103
CC(=O)c1c(C)cc(C)c(CSc2ccccn2)c1C	107	104	-2	2	/	/	/
CCn1c(SCC(=O)Nc2cccc(C)n2)nc2c1c(=O)n(C)c(=O)n2C	78	84	-4	-10	/	/	/
CC(=O)c1ccc(OCc2cc(C(=O)NC(C)CCn3cccn3)no2)cc1 (configuration not stated)	102	105	-2	5	/	/	/
COC(CNC(=O)c1ccc2c(c1)ncn2-c1cccc(C)c1)OC	109	105	2	8	/	/	/
Cc1ccc(-n2cc(CNCCCn3cccn3)c(-c3cccc(C)c3)n2)cc1	138*	104	19	24	143	15	104
CCCc1cnc(NCCNCC(O)COc2ccc(Cl)c(Cl)c2)nc1 (configuration not stated)	144*	106	-3	31	109	1	102
CCn1c(NC(=O)/C=C/c2ccc(F)cc2)nc2ccccc21	105	100	/	5	/	/	/
CC(=O)c1ccc(NC(=O)C2CCCO2)cc1 (configuration not stated)	108	107	12	3	/	/	/
CCOc1cccc(CNCc2ccc(C(=O)O)cc2)c1	58	50*[inhibitor]	-2	-17	101	-6	101
CCN(CC)c1nc(N)c([N+](=O)[O-])c(NCCO)n1	115	134*	-7	1	82	-7	97
Cc1ccsc1/C=N/N1CCN(C2c3ccccc3-c3ccccc32)CC1	91	82*[inhibitor]	/	-8	104	-3	102
CCCn1c(SCC(=O)Nc2sc(C)c(C)c2C#N)nnc1C(C)C	116	124*	/	6	104	5	105
CC1CCN(C(=O)c2[nH]cnc2C(=O)N[C@@H](C)C(=O)OC(C)(C)C)CC1	98	98	17	1	/	/	/
COC(=O)CCC(=O)OC1(C)C(=O)C=C2C=C(C3CC3)N(Cc3ccc(OC)cc3)C=C2C1=O (configuration not stated)	96	100	-3	6	/	/	/
COc1ccc(-c2nc3c(c(=O)c4ccccc4n3C)c(=O)n2Cc2ccccc2)cc1	105	149*	10	0	99	3	102
COCC(=O)N(C)c1nnc(-c2cnccn2)s1	-1.0*[inhibitor]	0.0*[inhibitor]	/	-27	103	1	101
